ChEMBL document CHEMBL1208782, “Synthesis and pharmacological validation of a novel series of non-steroidal FXR agonists” (Bioorg Med Chem Lett, 2010)
Calls of active or inactive are those of the source. The rule behind the calls is not given here.

Tests used:
Estrogen receptor beta = Estrogen receptor beta (Homo sapiens, UniProt Q92731); experiment: Agonist activity at ERbeta-LBD expressed in HEK293 cells assessed as Gal4-DBD interaction by cellular mammalian one hybrid assay; type: functional, cell-based
[1] = Plasma concentration in db/db mouse at 25 mg/kg bid after 4 hrs by LC/MS-MS analysis; type: ADME, organism-based; design: dose 25 mg/kg; conditions: read-out: Drug uptake
Summary of the method: (§1)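 db/db mice were dosed twice daily for 12 days. Plasma and liver concentrations were determined 4 h and 24 h after the last administration.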

[2] = Plasma concentration in db/db mouse at 25 mg/kg bid after 24 hrs by LC/MS-MS analysis; type: ADME, organism-based; design: dose 25 mg/kg; conditions: read-out: Drug uptake; summary of the method: as §1
Liver [3] = experiment: Drug level in db/db mouse liver measured metabolites as carboxylic acid at 5 mg/kg, po after 240 mins; type: ADME, organism-based; design: dose 5 mg/kg, route oral; conditions: in vivo, 4 h
Summary of the method: (§2)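 Mice got a single dose, 5 mg/kg po or 1 mg/kg iv. Liver and bile were sampled 240 min after dosing. Parent carboxylic acid, its acyl-glucuronide and its taurine amide were quantified separately, in ng/mL. Glucuronide identity was confirmed by glucuronidase digestion of bile or bile extracts, which regenerated the parent.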

Mus musculus [4] = experiment: Volume of distribution in db/db mouse at 1 mg/kg, iv; type: ADME, organism-based; design: dose 1 mg/kg, route intravenous; conditions: in vivo
Summary of the method: (§3)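 Derived from the single-dose mouse plasma time courses of parent compound, 5-240 min. Dosing was 5 mg/kg po or 1 mg/kg iv. Volume of distribution is in mL/kg, clearance in mL/h/kg, and oral bioavailability in %.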

[5] = molecular target: Peroxisome proliferator-activated receptor alpha (Homo sapiens, UniProt Q07869); experiment: Agonist activity at PPARalpha-LBD expressed in HEK293 cells assessed as Gal4-DBD interaction by cellular mammalian one hybrid assay; type: functional, cell-based
[6] = Plasma concentration in db/db mouse at 1 mg/kg, iv after 240 mins; type: ADME, organism-based; design: dose 1 mg/kg, route intravenous; conditions: read-out: Drug uptake
Summary of the method: (§4)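 Single dose to mice, 5 mg/kg po or 1 mg/kg iv. Plasma was sampled at 5, 10, 30, 90 and 240 min. Only parent compound was measured, in ng/mL.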

[7] = Plasma concentration in db/db mouse at 5 mg/kg, po after 5 mins; type: ADME, organism-based; design: dose 5 mg/kg, route oral; conditions: read-out: Drug uptake; summary of the method: as §4
[8] = Oral bioavailability in db/db mouse at 5 mg/kg, po; type: ADME, organism-based; conditions: in vivo; summary of the method: as §3
[9] = Plasma concentration in db/db mouse at 1 mg/kg, iv after 90 mins; type: ADME, organism-based; design: dose 1 mg/kg, route intravenous; conditions: read-out: Drug uptake; summary of the method: as §4
[10] = Drug level in db/db mouse bile measured metabolites as glucuronide at 5 mg/kg, po after 240 mins; type: ADME, organism-based; design: dose 5 mg/kg, route oral; conditions: in vivo, 4 h
[11] = Drug level in db/db mouse liver at 25 mg/kg bid after 4 hrs by LC/MS-MS analysis; type: ADME, organism-based; design: dose 25 mg/kg; conditions: read-out: Drug uptake; summary of the method: as §1
Liver [12] = experiment: Drug level in db/db mouse liver measured metabolites as carboxylic acid at 1 mg/kg, iv after 240 mins; type: ADME, organism-based; design: dose 1 mg/kg, route intravenous; conditions: in vivo, 4 h; summary of the method: as §2
[13] = Plasma concentration in db/db mouse at 5 mg/kg, po after 10 mins; type: ADME, organism-based; design: dose 5 mg/kg, route oral; conditions: read-out: Drug uptake; summary of the method: as §4
[14] = Drug level in db/db mouse bile measured metabolites as carboxylic acid at 5 mg/kg, po after 240 mins; type: ADME, organism-based; design: dose 5 mg/kg, route oral; conditions: in vivo, 4 h
[15] = Drug level in db/db mouse bile measured metabolites as taurine amide at 1 mg/kg, iv after 240 mins; type: ADME, organism-based; design: dose 1 mg/kg, route intravenous; conditions: in vivo, 4 h; summary of the method: as §2
Mus musculus [16] = experiment: Reduction in total plasma cholesterol level in db/db mouse at 1-25 mg/kg bid after 12 days; type: functional, organism-based
Summary of the method: (§5)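 C57BL/KSK-mLep^db/mLep^db mice were dosed orally at 1, 5 and 25 mg/kg b.i.d. for 12 days. Total plasma triglycerides and total plasma cholesterol were measured, with cholesterol reported as mg/dl. Significance was given at p<0.05, <0.01 and <0.001 levels.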

Mus musculus [17] = experiment: Volume of distribution in db/db mouse at 5 mg/kg, po; type: ADME, organism-based; design: dose 5 mg/kg, route oral; conditions: in vivo; summary of the method: as §3
Mus musculus [18] = experiment: Reduction in total plasma cholesterol level in db/db mouse at 1 mg/kg bid after 12 days; type: functional; summary of the method: as §5
Estrogen receptor = Estrogen receptor (Homo sapiens, UniProt P03372); experiment: Agonist activity at ERalpha-LBD expressed in HEK293 cells assessed as Gal4-DBD interaction by cellular mammalian one hybrid assay; type: functional, cell-based
[19] = Clearance in db/db mouse at 1 mg/kg, iv; type: ADME, organism-based; design: dose 1 mg/kg, route intravenous; conditions: in vivo
Summary of the method: (§6)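 Mice received a single dose of 5 mg/kg po or 1 mg/kg iv. Plasma was sampled at 5, 10, 30, 90 and 240 min and the parent compound alone was measured (ng/mL). Clearance (mL/h/kg), Vd (mL/kg) and oral bioavailability were derived from these plasma profiles.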

[20] = Plasma concentration in db/db mouse at 5 mg/kg, po after 90 mins; type: ADME, organism-based; design: dose 5 mg/kg, route oral; conditions: read-out: Drug uptake; summary of the method: as §4
[21] = Plasma concentration in db/db mouse at 5 mg/kg, po after 30 mins; type: ADME, organism-based; design: dose 5 mg/kg, route oral; conditions: read-out: Drug uptake; summary of the method: as §4
[22] = Plasma concentration in db/db mouse at 1 mg/kg, iv after 30 mins; type: ADME, organism-based; design: dose 1 mg/kg, route intravenous; conditions: read-out: Drug uptake; summary of the method: as §4
Mus musculus [23] = experiment: Reduction in total plasma triglyceride level in db/db mouse at 1-25 mg/kg bid after 12 days; type: functional, organism-based; summary of the method: as §5
[24] = Clearance in db/db mouse at 5 mg/kg, po; type: ADME, organism-based; design: dose 5 mg/kg, route oral; conditions: in vivo; summary of the method: as §6
[25] = Drug level in db/db mouse bile measured metabolites as taurine amide at 5 mg/kg, po after 240 mins; type: ADME, organism-based; design: dose 5 mg/kg, route oral; conditions: in vivo, 4 h; summary of the method: as §2
[26] = Plasma concentration in db/db mouse at 5 mg/kg, po after 240 mins; type: ADME, organism-based; design: dose 5 mg/kg, route oral; conditions: read-out: Drug uptake; summary of the method: as §4
[27] = Drug level in db/db mouse bile measured metabolites as glucuronide at 1 mg/kg, iv after 240 mins; type: ADME, organism-based; design: dose 1 mg/kg, route intravenous; conditions: in vivo, 4 h
Liver [28] = experiment: Drug level in db/db mouse liver measured metabolites as glucuronide at 1 mg/kg, iv after 240 mins; type: ADME, organism-based; design: dose 1 mg/kg, route intravenous; conditions: in vivo, 4 h; summary of the method: as §2
[29] = Plasma concentration in db/db mouse at 1 mg/kg, iv after 10 mins; type: ADME, organism-based; design: dose 1 mg/kg, route intravenous; conditions: read-out: Drug uptake; summary of the method: as §4
Liver [30] = experiment: Drug level in db/db mouse liver measured metabolites as glucuronide at 5 mg/kg, po after 240 mins; type: ADME, organism-based; design: dose 5 mg/kg, route oral; conditions: in vivo, 4 h; summary of the method: as §2
Liver [31] = experiment: Drug level in db/db mouse liver measured metabolites as taurine amide at 1 mg/kg, iv after 240 mins; type: ADME, organism-based; design: dose 1 mg/kg, route intravenous; conditions: in vivo, 4 h; summary of the method: as §2
Liver [32] = experiment: Drug level in db/db mouse liver measured metabolites as taurine amide at 5 mg/kg, po after 240 mins; type: ADME, organism-based; design: dose 5 mg/kg, route oral; conditions: in vivo, 4 h; summary of the method: as §2

Sequence of Peroxisome proliferator-activated receptor alpha (Q07869 whole entry, the tested form may be a part): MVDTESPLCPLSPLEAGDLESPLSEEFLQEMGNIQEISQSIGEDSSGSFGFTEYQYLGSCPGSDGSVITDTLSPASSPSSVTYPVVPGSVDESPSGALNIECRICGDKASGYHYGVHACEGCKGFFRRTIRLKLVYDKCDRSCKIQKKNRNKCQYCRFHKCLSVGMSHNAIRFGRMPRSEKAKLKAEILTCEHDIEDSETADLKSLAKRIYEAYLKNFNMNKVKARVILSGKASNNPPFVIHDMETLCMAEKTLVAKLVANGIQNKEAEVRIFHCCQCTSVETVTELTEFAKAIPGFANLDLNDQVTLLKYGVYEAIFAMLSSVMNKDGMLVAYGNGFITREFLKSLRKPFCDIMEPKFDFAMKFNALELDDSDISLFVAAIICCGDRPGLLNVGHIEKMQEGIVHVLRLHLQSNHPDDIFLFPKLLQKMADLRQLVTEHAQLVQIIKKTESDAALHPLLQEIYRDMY
Sequence of Estrogen receptor beta (Q92731 whole entry, the tested form may be a part): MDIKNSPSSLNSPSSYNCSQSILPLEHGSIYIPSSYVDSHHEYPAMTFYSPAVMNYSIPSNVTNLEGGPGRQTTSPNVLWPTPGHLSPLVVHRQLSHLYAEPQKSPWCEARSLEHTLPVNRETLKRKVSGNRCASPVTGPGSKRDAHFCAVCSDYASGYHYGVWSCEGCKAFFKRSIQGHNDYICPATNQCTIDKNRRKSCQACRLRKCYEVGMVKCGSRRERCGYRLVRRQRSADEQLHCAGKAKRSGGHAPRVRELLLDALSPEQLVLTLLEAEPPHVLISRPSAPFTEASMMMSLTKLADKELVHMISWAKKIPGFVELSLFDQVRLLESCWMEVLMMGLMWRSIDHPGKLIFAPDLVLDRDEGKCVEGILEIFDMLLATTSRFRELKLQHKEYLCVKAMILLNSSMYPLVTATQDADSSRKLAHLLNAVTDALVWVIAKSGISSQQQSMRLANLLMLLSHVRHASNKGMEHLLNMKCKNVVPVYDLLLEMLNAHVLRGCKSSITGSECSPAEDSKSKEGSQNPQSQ
Sequence of Estrogen receptor (P03372 whole entry, the tested form may be a part): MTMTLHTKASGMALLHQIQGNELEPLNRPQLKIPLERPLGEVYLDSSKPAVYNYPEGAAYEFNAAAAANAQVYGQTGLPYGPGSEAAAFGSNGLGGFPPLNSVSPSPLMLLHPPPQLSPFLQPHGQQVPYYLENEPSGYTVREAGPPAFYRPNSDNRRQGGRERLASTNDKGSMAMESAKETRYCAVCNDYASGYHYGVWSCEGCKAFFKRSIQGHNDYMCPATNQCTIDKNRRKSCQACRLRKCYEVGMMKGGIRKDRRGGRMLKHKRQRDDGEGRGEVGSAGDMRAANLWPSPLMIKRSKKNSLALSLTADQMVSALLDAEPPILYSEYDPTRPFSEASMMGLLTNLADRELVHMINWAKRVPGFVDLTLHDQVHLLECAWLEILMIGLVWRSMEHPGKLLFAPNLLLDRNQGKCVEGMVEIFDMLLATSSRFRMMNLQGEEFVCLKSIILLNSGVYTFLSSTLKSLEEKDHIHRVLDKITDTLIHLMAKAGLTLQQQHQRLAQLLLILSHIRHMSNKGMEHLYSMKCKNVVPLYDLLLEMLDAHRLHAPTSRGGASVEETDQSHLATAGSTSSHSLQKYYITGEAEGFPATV

SMILES | EC50 (Estrogen receptor beta) | concentration at 4 h [1] | concentration at 24 h [2] | Drug uptake (Liver [3]) | Vd (Mus musculus [4]) | EC50 [5] | concentration at 5 min [7] | bioavailability [8] | concentration at 1.5 h [9] | Drug uptake [10] | concentration at 4 h [11] | Drug uptake (Liver [12]) | concentration at 10 min [13] | Drug uptake [14] | Drug uptake [15] | Activity (Mus musculus [16]) | Vd (Mus musculus [17]) | EC50 (Estrogen receptor) | clearance [19] | concentration at 1.5 h [20] | further results
CN(Cc1ccc(C(=O)O)cc1)c1ccc(OCc2c(-c3c(Cl)cccc3Cl)noc2C2CC2)nc1C(F)(F)F | > 10 µM | 344 nM | 11 nM | 257 ng/mL | 1.24 L/kg | > 10 µM | 427 ng/mL | 16.1% | 398 ng/mL | 2807 ng/mL | 14800 nM | 23 ng/mL | 283 ng/mL | 1446 ng/mL | 10013 ng/mL | Active | 5.2 L/kg | > 10 µM | 11.9 mL/min/kg | 370 ng/mL | concentration at 4 h [6]: 94 ng/mL; Activity (Mus musculus [18]): 97.2 mg/dL; concentration at 0.5 h [21]: 531 ng/mL; concentration at 0.5 h [22]: 325 ng/mL; Activity (Mus musculus [23]): Active; CL/F [24]: 67.9 mL/min/kg; Drug uptake [25]: 47638 ng/mL; concentration at 4 h [26]: 52 ng/mL; Drug uptake [27]: 150 ng/mL; Drug uptake (Liver [28]): 17 ng/mL; concentration at 10 min [29]: 437 ng/mL; Drug uptake (Liver [30]): 172 ng/mL
CC(C)c1onc(-c2c(Cl)cccc2Cl)c1COc1ccc(N(C)Cc2ccc(C(=O)O)cc2)c(C(F)(F)F)n1 | > 10 µM | 512 nM | 3 nM | 1512 ng/mL | 0.931 L/kg | > 10 µM | 57 ng/mL | 16.2% | 122 ng/mL | 18928 ng/mL | 10400 nM | 262 ng/mL | 92 ng/mL | 1697 ng/mL | 11927 ng/mL | Active | 5.26 L/kg | > 10 µM | 16.8 mL/min/kg | 267 ng/mL | Drug uptake (Liver [31]): 134 ng/mL; Drug uptake (Liver [32]): 372 ng/mL; concentration at 0.5 h [21]: 420 ng/mL; concentration at 0.5 h [22]: 361 ng/mL; Activity (Mus musculus [23]): Active; CL/F [24]: 104 mL/min/kg; Drug uptake [25]: 22443 ng/mL; concentration at 4 h [26]: 14 ng/mL; Drug uptake [27]: 4261 ng/mL; concentration at 10 min [29]: 1600 ng/mL; Drug uptake (Liver [30]): 2872 ng/mL
